Consider 54 compounds from ChEMBL document CHEMBL1136012, “Synthesis and structure-activity relationships of novel 7-substituted 1,4-dihydro-4-oxo-1-(2-thiazolyl)-1,8-naphthyridine-3-carboxylic acids as antitumor agents. Part 1” (J Med Chem, 2002).

Assay [1] deals with P388. Kind of assay: Cytotoxic activity of compound against Murine P388 Leukemia. The class given is functional, cell-based, Mus musculus. The method, boiled down:
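Murine P388 cells were cultured in EMEM with 10% FBS, 2 mM glutamine, 50 units/mL penicillin and 50 μg/mL streptomycin. They were seeded at (1–2) × 10^4 cells/mL without preincubation and exposed to varying concentrations for 72 h at 37 °C, 5% CO2. MTT was then added for 4 h, formazan dissolved in DMSO and read at 570/690 nm.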

Assay [2] relates to P388. In words: In vitro antitumor activity of compound against P388 leukemia cells at a dose of […] mg/kg. The assay is classed as functional, Mus musculus. More on the design: concentration or dose not given beside the values.
Assay [3] concerns P388. In words: […] antitumor activity of compound against P388 leukemia cells at a dose of 50 mg/kg. The assay is classed as functional, Mus musculus. The method, boiled down: (§1)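 In vivo study: BDF1 mice received 10^6 P388 leukemia cells ip as diluted ascites fluid. Test compounds were suspended in 0.4% CMC and given ip on days 1 and 5 after implantation, with seven mice per group. The endpoint is T/C% = median survival time of the treated group / median survival time of controls × 100.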

Assay [4] has as its system P388. In words: […] antitumor activity of compound against P388 leukemia cells at a dose of 3.13 mg/kg. The assay is classed as functional, Mus musculus. A digest of the protocol: as §1
Where [5] appears, read: Mus musculus, P388, read-out: IC50.

Take `Cl.NC1CCN(c2ncc3c(=O)c(C(=O)O)cn(-c4nccs4)c3n2)C1` (stereo not drawn): the half-inhibitory concentration (IC50) in the assay with P388 [1] (setting [5]) amounted to 0.047 mg/L. On the same count and under the same terms, then `COc1cnc(-n2cc(C(=O)O)c(=O)c3cc(F)c(N4CCC(N)C4)nc32)s1.Cl` (stereo not drawn), with 0.35 mg/L. On the same count and under the same terms, under `Cl.NC1CCN(c2nc3c(cc2F)c(=O)c(C(=O)O)cn3C2CC2)C1` (stereo not drawn) stands 7.9 mg/L. Turning to CISPLATIN, the IC50 in the assay with P388 [1] (p388) stood at 0.011 mg/L.

Turning to `Cl.NC1CCN(c2nc3c(cc2F)c(=O)c(C(=O)O)cn3Cc2nccs2)C1` (stereo not drawn), the IC50 with P388 [1] (setting [5]) is > 10 mg/L. The same measure, in the same setting: then `Cl.NCC1CN(c2nc3c(cc2F)c(=O)c(C(=O)O)cn3-c2nccs2)C[C@H]1Cl` (stereo partly drawn), with 0.156 mg/L; and `Cl.O=C(O)c1cn(-c2nccs2)c2nc(-n3ccnc3)c(F)cc2c1=O`, with > 10 mg/L; and `COc1ccccc1N1CCN(c2nc3c(cc2F)c(=O)c(C(=O)O)cn3-c2nccs2)CC1.Cl`, with > 1 mg/L.

In the case of `Cl.NCCNc1nc2c(cc1F)c(=O)c(C(=O)O)cn2-c1nccs1`, the IC50 with P388 [1] (setting [5]) was > 10 mg/L. Still for that read-out and setting: under `Cl.O=C(O)c1cn(-c2nccs2)c2nc(N3CCCC3)c(F)cc2c1=O` stands 0.08 mg/L; under `Cl.N[C@@H]1CCN(c2nc3c(cc2F)c(=O)c(C(=O)O)cn3-c2nccs2)C1`, 0.016 mg/L. Take `CO[C@@H]1CN(c2nc3c(cc2F)c(=O)c(C(=O)O)cn3-c2nccs2)C[C@@H]1N.Cl`: the IC50 with P388 [1] (setting [5]) stood at 0.084 mg/L.

With `Cl.O=C(O)c1cn(-c2nccs2)c2nc(N3CC4NCCOC4C3)c(F)cc2c1=O` (stereo not drawn), in the assay on P388 [1] (setting [5]), the IC50 was > 1 mg/L.

With `Cl.O=C(O)c1cn(-c2nccs2)c2nc(N3CC[C@H](O)C3)c(F)cc2c1=O`, the IC50 in the assay on P388 [1] (setting [5]) stood at 0.02 mg/L. With `Cl.NCC1CCN(c2nc3c(cc2F)c(=O)c(C(=O)O)cn3-c2nccs2)C1` (stereo not drawn), the 50% inhibitory concentration (IC50) with P388 [1] (setting [5]) worked out at 0.101 mg/L.

On to `Cl.NC1C=CC[C@H]2CN(c3nc4c(cc3F)c(=O)c(C(=O)O)cn4-c3nccs3)C[C@@H]12` (stereo partly drawn), for which, in the assay with P388 [1] (setting [5]), the IC50 was 0.15 mg/L.

Take `Cl.NCCSc1nc2c(cc1F)c(=O)c(C(=O)O)cn2-c1nccs1`: the IC50 in the assay with P388 [1] (setting [5]) is > 10 mg/L. For the compound `Cl.O=C(O)c1cn(-c2nccs2)c2nc(N3CC[C@@H](O)C3)c(F)cc2c1=O`, the IC50 in the assay with P388 [1] (setting [5]) was determined as 0.065 mg/L.

In the case of `Cl.NC1CCN(c2nc3c(cc2F)c(=O)c(C(=O)O)cn3-c2cccs2)C1` (stereo not drawn), the IC50 in the assay with P388 [1] (setting [5]) is 1.2 mg/L.

In the case of `Cl.NC1(CO)CCN(c2nc3c(cc2F)c(=O)c(C(=O)O)cn3-c2nccs2)C1` (stereo not drawn), the IC50 in the assay with P388 [1] (setting [5]) stood at 0.084 mg/L. The same measure, in the same setting: under `Cl.NC1CCN(c2nc3c(cc2F)c(=O)c(C(=O)O)cn3-c2ccccc2)C1` (stereo not drawn) stands 2.4 mg/L. For the compound `CN1CC=C2CN(c3nc4c(cc3F)c(=O)c(C(=O)O)cn4-c3nccs3)CC21.Cl` (stereo not drawn), the IC50 in the assay on P388 [1] (setting [5]) is 0.038 mg/L. On the same count and under the same terms, then `Cc1cc(-n2cc(C(=O)O)c(=O)c3cc(F)c(N4CCC(N)C4)nc32)on1.Cl` (stereo not drawn), with 0.58 mg/L; and `Cl.O=C(O)c1cn(-c2nccs2)c2nc(N3C[C@@H]4CCCN[C@@H]4C3)c(F)cc2c1=O`, with 0.304 mg/L. `Cc1cnc(-n2cc(C(=O)O)c(=O)c3cc(F)c(N4CCC(N)C4)nc32)s1.Cl` (stereo not drawn): in the assay on P388 [1] (setting [5]), the IC50 turned out to be 0.26 mg/L. The same measure, in the same setting: then `Cl.NC1CCN(c2nc3c(cc2F)c(=O)c(C(=O)O)cn3-c2ccccn2)C1` (stereo not drawn), with > 10 mg/L. Same read-out and setting: then `Cl.NC1CCN(c2nc3c(cc2F)c(=O)c(C(=O)O)cn3-c2ncc(Br)s2)C1` (stereo not drawn), with 0.085 mg/L.

Regarding `CN(C)C1CCN(c2nc3c(cc2F)c(=O)c(C(=O)O)cn3-c2nccs2)C1.Cl` (stereo not drawn), the T/C in the assay on P388 [2] came to 175%; in the assay on P388 [3], 225%; in the assay on P388 [4] it was 138%. In the assay with P388 [1] (setting [5]), the IC50 worked out at 0.057 mg/L. In the case of `Cc1csc(-n2cc(C(=O)O)c(=O)c3cc(F)c(N4CCC(N)C4)nc32)n1.Cl` (stereo not drawn), the IC50 in the assay on P388 [1] (setting [5]) was found to be 0.051 mg/L. Still for that read-out and setting: then `Cl.NC1CCN(c2nc3c(cc2F)c(=O)c(C(=O)O)cn3-c2ncc(Cl)s2)C1` (stereo not drawn), with 0.094 mg/L. Take `CO[C@H]1CN(c2nc3c(cc2F)c(=O)c(C(=O)O)cn3-c2nccs2)C[C@@H]1N.Cl` (stereo in doubt; (S,S)-43j): the IC50 in the assay on P388 [1] (p388) is 0.023 mg/L.

With `Cl.NC1CCN(c2cc3c(cc2F)c(=O)c(C(=O)O)cn3-c2nccs2)C1` (stereo not drawn), the IC50 with P388 [1] (setting [5]) was > 10 mg/L. Still for that read-out and setting: under `Cl.NC1CCN(c2cc3c(cn2)c(=O)c(C(=O)O)cn3-c2nccs2)C1` (stereo not drawn) stands > 1 mg/L; under `Cl.NCC1CN(c2nc3c(cc2F)c(=O)c(C(=O)O)cn3-c2nccs2)CCO1` (stereo not drawn), 1.73 mg/L; under `Cl.NC1CCN(c2nc3c(cc2F)c(=O)c(C(=O)O)cn3-c2ccno2)C1` (stereo not drawn), 9.4 mg/L. The same measure, in the same setting: then `Cc1nc(-n2cc(C(=O)O)c(=O)c3cc(F)c(N4CCC(N)C4)nc32)sc1C.Cl` (stereo not drawn), with 0.18 mg/L; and `Cl.NC1CCN(c2nc3c(cc2F)c(=O)c(C(=O)O)nn3-c2nccs2)C1` (stereo not drawn), with > 10 mg/L; and `Cl.NC1CCN(c2nc3c(cc2F)c(=O)c(C(=O)O)cn3-c2nc3ccccc3s2)C1` (stereo not drawn), with 0.049 mg/L. As to `Cl.O=C(O)c1cn(-c2nccs2)c2nc(N3CCSCC3)c(F)cc2c1=O`, the IC50 in the assay on P388 [1] (setting [5]) was found to be 1.74 mg/L. On the same count and under the same terms, under `Cl.NC1CCN(c2nc3c(cc2F)c(=O)c(C(=O)O)cn3-c2ccc(F)cc2)C1` (stereo not drawn) stands 2.1 mg/L. Still for that read-out and setting: under `Cl.NCC1=CCN(c2nc3c(cc2F)c(=O)c(C(=O)O)cn3-c2nccs2)C1` stands 0.084 mg/L. Same read-out and setting: under `Cl.NC1CCN(c2nc3c(cc2F)c(=O)c(C(=O)O)cn3-c2nc(-c3ccccc3)cs2)C1` (stereo not drawn) stands 0.052 mg/L; under `Cl.N[C@H]1CN(c2nc3c(cc2F)c(=O)c(C(=O)O)cn3-c2nccs2)C[C@@H]1O`, 2.09 mg/L. For the compound `Cl.O=C(O)c1cn(-c2nccs2)c2nc(O)c(F)cc2c1=O`, the IC50 with P388 [1] (setting [5]) is > 10 mg/L.

Take `CO[C@@H]1CN(c2nc3c(cc2F)c(=O)c(C(=O)O)cn3-c2nccs2)C[C@H]1N.Cl`: the IC50 in the assay on P388 [1] (setting [5]) came out at 0.068 mg/L. Still for that read-out and setting: then `Cl.Cn1nccc1-n1cc(C(=O)O)c(=O)c2cc(F)c(N3CCC(N)C3)nc21` (stereo not drawn), with > 10 mg/L; and `Cl.NC1CCN(c2nc3c(cc2F)c(=O)c(C(=O)O)cn3-c2nncs2)C1` (stereo not drawn), with 5.5 mg/L.

Turning to `C[C@H]1CN(c2nc3c(cc2F)c(=O)c(C(=O)O)cn3-c2nccs2)C[C@@H]1N.Cl`, the T/C in the assay on P388 [2] was determined as 175%; in the assay on P388 [3], 238%; with P388 [4] it was 138%. In the assay on P388 [1] (setting [5]), the IC50 was determined as 0.011 mg/L.

`CC1(N)CCN(c2nc3c(cc2F)c(=O)c(C(=O)O)cn3-c2nccs2)C1.Cl` (stereo not drawn): the results for the T/C in the assay with P388 [2], in the assay on P388 [3] and in the assay with P388 [4] were 213%, >375% and 138%, respectively. Further, the IC50 in the assay with P388 [1] (setting [5]) was 0.026 mg/L. With `Cl.N[C@H]1CCN(c2nc3c(cc2F)c(=O)c(C(=O)O)cn3-c2nccs2)C1`, the IC50 with P388 [1] (setting [5]) is 0.028 mg/L. In the case of `C[C@@H]1CN(c2nc3c(cc2F)c(=O)c(C(=O)O)cn3-c2nccs2)C[C@@H]1N.Cl`, the IC50 in the assay on P388 [1] (setting [5]) is 0.057 mg/L.

Consider `Cl.NC1CCN(c2nc3c(cc2F)c(=O)c(C(=O)O)cn3-c2nccs2)CC1`, for which the IC50 with P388 [1] (setting [5]) is 1.63 mg/L. The same measure, in the same setting: under `Cl.NC1CCN(c2c(F)cc3c(=O)c(C(=O)O)cn(-c4nccs4)c3c2F)C1` (stereo not drawn) stands 55 mg/L; under `CC(C)(C)c1csc(-n2cc(C(=O)O)c(=O)c3cc(F)c(N4CCC(N)C4)nc32)n1.Cl` (stereo not drawn), 0.88 mg/L.
